In ChEMBL document CHEMBL2346519, “Substituted indolin-2-ones as p90 ribosomal S6 protein kinase 2 (RSK2) inhibitors: Molecular docking simulation and structure-activity relationship analysis” (Bioorg Med Chem, 2013):

What was measured:
[1] = biological target: Tyrosine-protein kinase ABL1 (Homo sapiens) (UniProt P00519); assay: Inhibition of ABL (unknown origin) at 3 uM after 10 mins by mobility shift assay relative to control
[2] = biological target: Tyrosine-protein kinase Lck (Homo sapiens) (UniProt P06239); settings: 10 uM
[3] = biological target: Tyrosine-protein kinase Lck (Homo sapiens) (UniProt P06239); settings: 3 uM
[4] = biological target: Tyrosine-protein kinase Lyn (Homo sapiens) (UniProt P07948); assay: Inhibition of LYNA (unknown origin) at 3 uM after 10 mins by mobility shift assay relative to control
[5] = biological target: T1, RAC-alpha serine/threonine-protein kinase (Homo sapiens, UniProt P31749); assay: Inhibition of AKT1 (unknown origin) after 10 mins by mobility shift assay
T1 sequence (P31749 whole entry): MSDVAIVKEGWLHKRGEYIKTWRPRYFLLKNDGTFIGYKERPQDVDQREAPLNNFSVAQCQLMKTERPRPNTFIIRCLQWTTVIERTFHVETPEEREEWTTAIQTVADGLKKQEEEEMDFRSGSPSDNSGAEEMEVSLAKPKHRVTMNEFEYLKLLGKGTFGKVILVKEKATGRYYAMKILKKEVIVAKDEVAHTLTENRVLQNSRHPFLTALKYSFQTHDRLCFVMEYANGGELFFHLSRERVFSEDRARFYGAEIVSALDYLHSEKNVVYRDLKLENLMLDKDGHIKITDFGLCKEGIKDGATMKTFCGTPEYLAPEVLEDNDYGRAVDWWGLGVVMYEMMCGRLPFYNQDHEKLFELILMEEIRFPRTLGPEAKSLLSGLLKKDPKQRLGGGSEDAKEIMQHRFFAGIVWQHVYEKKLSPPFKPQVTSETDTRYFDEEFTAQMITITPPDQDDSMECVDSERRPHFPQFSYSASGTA

[6] = biological target: Protein kinase C alpha type (Homo sapiens) (UniProt P17252); assay: Inhibition of PKC alpha (unknown origin) using PIP2 as substrate at 3 uM after 1 hr by Kinase-Glo assay relative to control
[7] = biological target: Tyrosine-protein kinase ABL1 (Homo sapiens) (UniProt P00519); assay: Inhibition of ABL (unknown origin) at 10 uM after 10 mins by mobility shift assay relative to control
[8] = biological target: T2, Mitogen-activated protein kinase 14 (Homo sapiens, UniProt Q16539); assay: Inhibition of p38alpha (unknown origin) after 10 mins by mobility shift assay
T2 sequence (Q16539 whole entry): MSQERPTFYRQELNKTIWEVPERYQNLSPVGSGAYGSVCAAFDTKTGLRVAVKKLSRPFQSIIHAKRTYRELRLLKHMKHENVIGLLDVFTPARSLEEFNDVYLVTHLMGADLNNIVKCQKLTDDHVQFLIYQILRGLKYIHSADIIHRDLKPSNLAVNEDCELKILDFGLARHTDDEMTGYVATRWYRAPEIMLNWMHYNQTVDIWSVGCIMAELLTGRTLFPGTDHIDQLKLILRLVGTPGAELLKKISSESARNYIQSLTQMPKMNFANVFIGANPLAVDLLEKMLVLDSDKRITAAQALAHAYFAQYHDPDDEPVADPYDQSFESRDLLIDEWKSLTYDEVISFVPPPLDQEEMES

[9] = biological target: Mast/stem cell growth factor receptor Kit (Homo sapiens) (UniProt P10721); settings: 3 uM
Sequence of Mast/stem cell growth factor receptor Kit (Homo sapiens) (P10721 whole entry): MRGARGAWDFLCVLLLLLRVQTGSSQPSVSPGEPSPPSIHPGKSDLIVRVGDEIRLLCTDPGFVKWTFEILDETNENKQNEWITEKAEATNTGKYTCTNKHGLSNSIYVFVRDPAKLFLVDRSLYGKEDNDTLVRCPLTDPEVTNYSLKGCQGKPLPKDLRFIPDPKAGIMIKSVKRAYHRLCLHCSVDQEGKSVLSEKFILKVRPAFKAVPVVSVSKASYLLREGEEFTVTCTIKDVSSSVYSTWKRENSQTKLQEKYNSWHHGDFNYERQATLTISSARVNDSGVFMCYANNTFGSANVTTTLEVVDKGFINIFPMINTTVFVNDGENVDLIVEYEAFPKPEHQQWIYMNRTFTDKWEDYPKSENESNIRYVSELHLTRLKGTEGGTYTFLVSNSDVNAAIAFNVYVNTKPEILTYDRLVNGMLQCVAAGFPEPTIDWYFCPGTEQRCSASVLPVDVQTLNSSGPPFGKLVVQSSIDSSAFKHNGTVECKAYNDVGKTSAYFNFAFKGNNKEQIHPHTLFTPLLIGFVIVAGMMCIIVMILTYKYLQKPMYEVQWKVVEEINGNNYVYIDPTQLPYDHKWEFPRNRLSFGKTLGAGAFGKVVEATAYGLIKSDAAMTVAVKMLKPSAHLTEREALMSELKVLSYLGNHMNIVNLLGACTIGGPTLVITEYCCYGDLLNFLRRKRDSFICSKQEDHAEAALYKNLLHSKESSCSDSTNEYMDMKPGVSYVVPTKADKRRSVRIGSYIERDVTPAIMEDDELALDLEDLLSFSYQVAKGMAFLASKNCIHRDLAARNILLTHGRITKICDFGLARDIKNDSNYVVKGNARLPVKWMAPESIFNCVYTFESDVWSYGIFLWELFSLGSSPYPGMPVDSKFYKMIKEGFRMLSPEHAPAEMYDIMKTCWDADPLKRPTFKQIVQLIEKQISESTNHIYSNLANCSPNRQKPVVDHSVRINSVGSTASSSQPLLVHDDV

[10] = biological target: Proto-oncogene tyrosine-protein kinase Src (Homo sapiens) (UniProt P12931); settings: 10 uM
[11] = biological target: Mitogen-activated protein kinase 3 (Homo sapiens) (UniProt P27361); assay: Inhibition of ERK1 (unknown origin) at 10 uM after 10 mins by mobility shift assay relative to control
[12] = biological target: Platelet-derived growth factor receptor alpha (Homo sapiens) (UniProt P16234); assay: Inhibition of PDGFRalpha (unknown origin) at 10 uM after 10 mins by mobility shift assay relative to control
[13] = biological target: T3, Ribosomal protein S6 kinase alpha-3 (Homo sapiens, UniProt P51812); settings: 3 uM
T3 sequence (P51812 whole entry): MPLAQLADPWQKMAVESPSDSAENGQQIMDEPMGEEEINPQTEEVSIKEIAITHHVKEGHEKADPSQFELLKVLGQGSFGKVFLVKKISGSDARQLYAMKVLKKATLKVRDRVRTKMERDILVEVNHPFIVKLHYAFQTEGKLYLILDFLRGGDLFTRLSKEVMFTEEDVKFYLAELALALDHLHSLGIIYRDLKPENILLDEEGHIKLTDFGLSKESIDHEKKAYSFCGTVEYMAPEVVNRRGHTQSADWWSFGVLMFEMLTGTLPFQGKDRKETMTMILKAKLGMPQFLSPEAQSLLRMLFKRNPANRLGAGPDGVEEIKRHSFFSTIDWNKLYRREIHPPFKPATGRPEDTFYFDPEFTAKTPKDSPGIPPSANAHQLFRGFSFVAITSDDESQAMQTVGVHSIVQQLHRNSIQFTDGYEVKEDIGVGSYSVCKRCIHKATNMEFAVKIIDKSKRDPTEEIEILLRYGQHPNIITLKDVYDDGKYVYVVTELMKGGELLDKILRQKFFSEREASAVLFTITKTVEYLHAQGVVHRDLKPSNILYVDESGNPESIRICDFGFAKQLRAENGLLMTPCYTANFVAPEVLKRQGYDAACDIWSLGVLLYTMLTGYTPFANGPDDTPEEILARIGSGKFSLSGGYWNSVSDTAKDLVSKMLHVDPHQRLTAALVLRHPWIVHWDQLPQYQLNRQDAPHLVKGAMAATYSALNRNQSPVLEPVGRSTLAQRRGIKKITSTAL

[14] = biological target: T2, Mitogen-activated protein kinase 14; settings: 10 uM
[15] = system: MCF7; assay: Cytotoxicity against human MCF7 cells assessed as growth inhibition after 48 hrs by MTT assay; format: functional, cell-based; settings: MCF7, 48 h
In short: (§1)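 MCF-7 cells grown in DMEM plus 10% FBS and PC 3 cells in F-12K, both seeded at 5 × 10^3 per well. Cells were exposed to compounds at various concentrations for 48 h. MTT was then added for 4 h at 37 °C in 5% CO2, formazan was dissolved in DMSO, and absorbance was read at 570 nm. IC50 was taken from inhibition curves of three independent experiments and measured only where inhibition at 100 µM exceeded 50%.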

[16] = biological target: Serine/threonine-protein kinase pim-1 (Homo sapiens) (UniProt P11309); assay: Inhibition of PIM1 (unknown origin) at 10 uM after 10 mins by mobility shift assay relative to control
[17] = biological target: Aurora kinase B (Homo sapiens) (UniProt Q96GD4); assay: Inhibition of Aurora B (unknown origin) at 10 uM after 10 mins by mobility shift assay relative to control
[18] = biological target: Vascular endothelial growth factor receptor 2 (Homo sapiens) (UniProt P35968); settings: 10 uM
[19] = biological target: Protein kinase C alpha type (Homo sapiens) (UniProt P17252); assay: Inhibition of PKC alpha (unknown origin) using PIP2 as substrate at 10 uM after 1 hr by Kinase-Glo assay relative to control
[20] = biological target: T3, Ribosomal protein S6 kinase alpha-3; assay: Inhibition of RSK2 (unknown origin) using AKRRRLSSLRA as substrate at 10 uM after 60 mins by fluorescence assay relative to control
[21] = biological target: T3, Ribosomal protein S6 kinase alpha-3; assay: Inhibition of RSK2 (unknown origin) using AKRRRLSSLRA as substrate after 60 mins by fluorescence assay
[22] = biological target: Hepatocyte growth factor receptor (Homo sapiens) (UniProt P08581); assay: Inhibition of c-MET (unknown origin) at 3 uM after 10 mins by mobility shift assay relative to control
[23] = biological target: T1, RAC-alpha serine/threonine-protein kinase; assay: Inhibition of AKT1 (unknown origin) at 3 uM after 10 mins by mobility shift assay relative to control
[24] = biological target: Ribosomal protein S6 kinase alpha-5 (Homo sapiens) (UniProt O75582); assay: Inhibition of MSK1 (unknown origin) at 10 uM after 10 mins by mobility shift assay relative to control
Sequence of Ribosomal protein S6 kinase alpha-5 (Homo sapiens) (O75582 whole entry, looked up): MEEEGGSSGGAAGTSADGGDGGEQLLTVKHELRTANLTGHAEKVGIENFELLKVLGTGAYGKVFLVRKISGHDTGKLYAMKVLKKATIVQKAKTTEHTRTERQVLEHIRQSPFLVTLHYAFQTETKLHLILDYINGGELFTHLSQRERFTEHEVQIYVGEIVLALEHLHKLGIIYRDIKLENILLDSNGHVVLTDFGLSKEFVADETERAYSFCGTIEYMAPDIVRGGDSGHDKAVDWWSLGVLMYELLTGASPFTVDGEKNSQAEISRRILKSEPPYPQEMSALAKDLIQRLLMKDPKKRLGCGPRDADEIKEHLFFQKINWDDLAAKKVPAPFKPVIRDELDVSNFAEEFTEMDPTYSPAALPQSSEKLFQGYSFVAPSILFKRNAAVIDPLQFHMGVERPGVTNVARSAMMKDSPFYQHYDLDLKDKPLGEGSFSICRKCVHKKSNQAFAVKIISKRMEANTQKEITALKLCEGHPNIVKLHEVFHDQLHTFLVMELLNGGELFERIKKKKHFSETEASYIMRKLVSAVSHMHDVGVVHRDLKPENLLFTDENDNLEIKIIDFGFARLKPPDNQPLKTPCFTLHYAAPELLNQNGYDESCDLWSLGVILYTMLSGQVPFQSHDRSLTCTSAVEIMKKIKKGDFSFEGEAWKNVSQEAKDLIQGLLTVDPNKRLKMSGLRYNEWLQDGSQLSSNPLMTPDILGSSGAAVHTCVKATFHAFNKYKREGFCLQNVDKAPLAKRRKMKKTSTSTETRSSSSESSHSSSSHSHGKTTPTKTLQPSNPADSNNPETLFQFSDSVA

[25] = biological target: Serine/threonine-protein kinase pim-1 (Homo sapiens) (UniProt P11309); assay: Inhibition of PIM1 (unknown origin) at 3 uM after 10 mins by mobility shift assay relative to control
[26] = biological target: T2, Mitogen-activated protein kinase 14; settings: 3 uM
[27] = biological target: Ribosomal protein S6 kinase beta-1 (Homo sapiens) (UniProt P23443); assay: Inhibition of p70S6K (unknown origin) at 10 uM after 10 mins by mobility shift assay relative to control
[28] = biological target: Fibroblast growth factor receptor 1 (Homo sapiens) (UniProt P11362); settings: 3 uM
[29] = biological target: Hepatocyte growth factor receptor (Homo sapiens) (UniProt P08581); assay: Inhibition of c-MET (unknown origin) at 10 uM after 10 mins by mobility shift assay relative to control
[30] = biological target: Glycogen synthase kinase-3 beta (Homo sapiens) (UniProt P49841); settings: 3 uM
[31] = biological target: Fibroblast growth factor receptor 3 (Homo sapiens) (UniProt P22607); settings: 10 uM
[32] = biological target: Ribosomal protein S6 kinase beta-1 (Homo sapiens) (UniProt P23443); settings: 3 uM
[33] = biological target: Ribosomal protein S6 kinase alpha-5 (Homo sapiens) (UniProt O75582); settings: 3 uM
[34] = biological target: Aurora kinase B (Homo sapiens) (UniProt Q96GD4); assay: Inhibition of Aurora B (unknown origin) at 3 uM after 10 mins by mobility shift assay relative to control
[35] = system: PC-3; assay: Cytotoxicity against human PC3 cells assessed as growth inhibition after 48 hrs by MTT assay; format: functional, cell-based; settings: PC-3, 48 h; in short: as §1
[36] = biological target: Glycogen synthase kinase-3 beta (Homo sapiens) (UniProt P49841); settings: 10 uM
[37] = biological target: Platelet-derived growth factor receptor alpha (Homo sapiens) (UniProt P16234); assay: Inhibition of PDGFRalpha (unknown origin) at 3 uM after 10 mins by mobility shift assay relative to control
[38] = biological target: 3-phosphoinositide-dependent protein kinase 1 (Homo sapiens) (UniProt O15530); assay: Inhibition of PDK1 (unknown origin) at 3 uM after 10 mins by mobility shift assay relative to control
Sequence of 3-phosphoinositide-dependent protein kinase 1 (Homo sapiens) (O15530 whole entry, looked up): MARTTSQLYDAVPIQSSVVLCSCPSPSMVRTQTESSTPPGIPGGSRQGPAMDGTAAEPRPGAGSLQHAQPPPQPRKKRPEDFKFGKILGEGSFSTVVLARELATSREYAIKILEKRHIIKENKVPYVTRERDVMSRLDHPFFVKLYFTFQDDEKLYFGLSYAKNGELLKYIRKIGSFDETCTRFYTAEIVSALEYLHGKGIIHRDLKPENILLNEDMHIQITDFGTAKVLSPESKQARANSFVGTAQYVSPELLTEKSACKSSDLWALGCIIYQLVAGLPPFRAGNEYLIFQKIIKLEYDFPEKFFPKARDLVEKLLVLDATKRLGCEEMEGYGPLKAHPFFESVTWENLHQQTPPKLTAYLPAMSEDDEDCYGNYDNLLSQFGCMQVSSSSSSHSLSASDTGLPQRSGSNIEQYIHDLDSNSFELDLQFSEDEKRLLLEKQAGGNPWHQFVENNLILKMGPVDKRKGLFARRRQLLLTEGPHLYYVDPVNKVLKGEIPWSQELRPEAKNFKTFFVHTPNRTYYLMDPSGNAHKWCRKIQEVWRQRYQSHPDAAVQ

[39] = biological target: Mitogen-activated protein kinase 3 (Homo sapiens) (UniProt P27361); settings: 3 uM
[40] = biological target: Fibroblast growth factor receptor 3 (Homo sapiens) (UniProt P22607); settings: 3 uM
[41] = biological target: Proto-oncogene tyrosine-protein kinase Src (Homo sapiens) (UniProt P12931); assay: Inhibition of SRC (unknown origin) at 3 uM after 10 mins by mobility shift assay relative to control
[42] = biological target: Mitogen-activated protein kinase 9 (Homo sapiens) (UniProt P45984); assay: Inhibition of JNK2 (unknown origin) at 3 uM after 10 mins by mobility shift assay relative to control
[43] = biological target: Tyrosine-protein kinase Lyn (Homo sapiens) (UniProt P07948); assay: Inhibition of LYN-A (unknown origin) at 10 uM after 10 mins by mobility shift assay relative to control
[44] = biological target: Mast/stem cell growth factor receptor Kit (Homo sapiens) (UniProt P10721); assay: Inhibition of cKit (unknown origin) at 10 uM after 10 mins by mobility shift assay relative to control
[45] = biological target: Mitogen-activated protein kinase 9 (Homo sapiens) (UniProt P45984); assay: Inhibition of JNK2 (unknown origin) at 10 uM after 10 mins by mobility shift assay relative to control
[46] = biological target: 3-phosphoinositide-dependent protein kinase 1 (Homo sapiens) (UniProt O15530); assay: Inhibition of PDK1 (unknown origin) at 10 uM after 10 mins by mobility shift assay relative to control
[47] = biological target: T1, RAC-alpha serine/threonine-protein kinase; assay: Inhibition of AKT1 (unknown origin) at 10 uM after 10 mins by mobility shift assay relative to control
[48] = biological target: Vascular endothelial growth factor receptor 2 (Homo sapiens) (UniProt P35968); assay: Inhibition of KDR (unknown origin) at 3 uM after 10 mins by mobility shift assay relative to control
[49] = biological target: Fibroblast growth factor receptor 1 (Homo sapiens) (UniProt P11362); settings: 10 uM

Sequence of Tyrosine-protein kinase ABL1 (Homo sapiens) (P00519 whole entry): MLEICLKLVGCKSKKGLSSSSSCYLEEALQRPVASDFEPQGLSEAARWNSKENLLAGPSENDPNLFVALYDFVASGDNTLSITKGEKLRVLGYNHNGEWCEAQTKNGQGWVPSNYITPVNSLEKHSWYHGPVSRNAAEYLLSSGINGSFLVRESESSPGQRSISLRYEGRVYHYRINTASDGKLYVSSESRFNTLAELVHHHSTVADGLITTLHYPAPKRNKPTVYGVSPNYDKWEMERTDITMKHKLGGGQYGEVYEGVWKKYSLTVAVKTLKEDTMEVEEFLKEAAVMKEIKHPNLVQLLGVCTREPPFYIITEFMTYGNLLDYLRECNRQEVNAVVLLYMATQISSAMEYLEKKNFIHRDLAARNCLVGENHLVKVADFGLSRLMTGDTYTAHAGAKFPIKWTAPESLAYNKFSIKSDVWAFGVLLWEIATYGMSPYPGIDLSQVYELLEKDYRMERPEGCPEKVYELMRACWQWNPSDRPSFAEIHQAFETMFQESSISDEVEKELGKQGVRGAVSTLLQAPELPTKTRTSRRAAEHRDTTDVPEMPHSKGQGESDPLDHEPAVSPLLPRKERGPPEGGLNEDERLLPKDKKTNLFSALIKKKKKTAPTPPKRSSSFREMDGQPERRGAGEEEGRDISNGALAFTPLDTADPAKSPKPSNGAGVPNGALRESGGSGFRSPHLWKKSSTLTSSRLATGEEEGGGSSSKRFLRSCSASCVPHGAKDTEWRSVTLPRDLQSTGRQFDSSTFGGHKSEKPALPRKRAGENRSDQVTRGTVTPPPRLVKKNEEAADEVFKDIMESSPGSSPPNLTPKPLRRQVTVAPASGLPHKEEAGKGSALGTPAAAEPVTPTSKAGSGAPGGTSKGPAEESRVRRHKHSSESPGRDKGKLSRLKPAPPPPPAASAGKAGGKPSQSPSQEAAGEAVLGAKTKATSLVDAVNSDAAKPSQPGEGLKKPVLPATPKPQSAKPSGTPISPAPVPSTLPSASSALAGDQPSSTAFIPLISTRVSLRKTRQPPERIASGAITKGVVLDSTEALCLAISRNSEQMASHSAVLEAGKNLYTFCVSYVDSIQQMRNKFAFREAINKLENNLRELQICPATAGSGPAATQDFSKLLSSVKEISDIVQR

For O=C1Nc2ccccc2/C1=C/c1c[nH]nc1-c1ccccc1[N+](=O)[O-], the inhibition [1] was 43%, the inhibition [2] was 55% and the inhibition [3] was 31%. It also gave an inhibition [4] of 25%, an IC50 [5] of 11 nM and an inhibition [6] of 4.4%. The inhibition [7] was 67%, the IC50 [8] was 11 nM and the inhibition [9] was 55%. The inhibition [10] was 55%, the inhibition [11] was 57% and the inhibition [12] was 38%. The inhibition [13] was 61%, the inhibition [14] was 27% and the IC50 [15] was 14800 nM. For the same compound, the inhibition [16] was 4.7%, the inhibition [17] was 34% and the inhibition [18] was 65%. For the same compound, the inhibition [19] was 13%, the inhibition [20] was 93.4% and the IC50 [21] was 500 nM. For the same compound, the inhibition [22] was 12%, the inhibition [23] was 7.8% and the inhibition [24] was 33%. For the same compound, the inhibition [25] was 4.2%, the inhibition [26] was 19% and the inhibition [27] was 71%. It also gave an inhibition [28] of 44%, an inhibition [29] of 16% and an inhibition [30] of 37%. The inhibition [31] was 65%, the inhibition [32] was 44% and the inhibition [33] was 31%. The inhibition [34] was 25%, the IC50 [35] was 9320 nM and the inhibition [36] was 40%. It also gave an inhibition [37] of 20%, an inhibition [38] of 6.7% and an inhibition [39] of 31%. It also gave an inhibition [40] of 44%, an inhibition [41] of 30% and an inhibition [42] of 36%. The inhibition [43] was 49%, the inhibition [44] was 64% and the inhibition [45] was 71%. The inhibition [46] was 6.2%, the inhibition [47] was 8.3% and the inhibition [48] was 39%. The inhibition [49] was 65%.
